# Reference: ChEMBL document CHEMBL2057117, “Oxoquinoline acyclonucleoside phosphonate analogues as a new class of specific inhibitors of human immunodeficiency virus type 1” (Bioorg Med Chem Lett, 2012)
# Assays:
# [1] = Cytotoxicity against human PBMC after 7 days by XTT assay; type: cell-based; conditions: PBMC (peripheral blood mononuclear cells)
# Method in brief: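 Confluent PBMCs were exposed to a range of compound concentrations for 7 days, and viability was then read by XTT. CC50 is the concentration giving 50% cytotoxicity relative to untreated controls. Mean ± SD of three independent experiments.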
# [2] = Selectivity ratio of CC50 for human PBMC to EC50 for R5-tropic Human immunodeficiency virus 1 Ba-L subtype B
# Method in brief: (§1)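 Selectivity index is calculated as CC50 (XTT viability in PBMCs, 7 days) divided by EC50 (p24 ELISA, HIV-1 Ba-L-infected PBMCs, 7 days).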
# [3] = system: Human immunodeficiency virus 1; experiment: Antiviral activity against R5-tropic Human immunodeficiency virus 1 Ba-L subtype B infected in human PBMC assessed as inhibition of viral replication after 7 days by ELISA; type: functional, organism-based; conditions: 168 h
# Method in brief: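 Phytohemagglutinin-stimulated PBMCs (2–3 days), then kept in medium with recombinant human IL-2, infected with HIV-1 Ba-L (R5-tropic, subtype B) and treated with a range of concentrations (µM). After 7 days, p24 antigen in culture supernatants was measured by capture ELISA. EC50 is the concentration reducing replication 50% versus infected controls. Mean ± SD of three independent experiments. AZT positive control.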
# [4] = molecular target: Human immunodeficiency virus type 1 reverse transcriptase (Human immunodeficiency virus 1, UniProt Q72547); experiment: Inhibition of Human immunodeficiency virus 1 reverse transcriptase
# [5] = system: Human immunodeficiency virus 1; experiment: Antiviral activity against Human immunodeficiency virus 1 infected in human PBMC assessed as inhibition of viral replication; type: functional, organism-based
# Method in brief: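 Human PBMCs stimulated with phytohemagglutinin for 2–3 days, then kept in medium with recombinant human IL-2. Cells infected with HIV-1 Ba-L (R5-tropic, subtype B) and exposed to a range of compound concentrations for seven days. Supernatant p24 antigen measured by capture ELISA. EC50 is the concentration giving 50% less replication than infected controls. Mean ± SD of three independent experiments.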
# [6] = Selectivity ratio of CC50 for human PBMC to EC50 for Human immunodeficiency virus 1 Ba-L; method in brief: as §1
# [7] = system: Human immunodeficiency virus 1; experiment: Antiviral activity against Human immunodeficiency virus 1 Ba-L infected in macrophages assessed as inhibition of viral replication; type: functional, organism-based
SMILES,CC50 at 168 h [1] [µM],Ratio CC50/EC50 [2],EC50 [3] [µM],Ki [4] [µM],EC50 [5] [µM],Ratio CC50/EC50 [6],EC50 [7] [µM]
CCOC(=O)c1cn(CP(=O)(OC(C)C)OC(C)C)c2ccc(Cl)cc2c1=O,1240,152.4,8.1,,,,
CCOC(=O)c1cn(CP(=O)(OC(C)C)OC(C)C)c2ccccc2c1=O,2310,316.4,7.3,,,,
CCOC(=O)c1cn(CP(=O)(OC(C)C)OC(C)C)c2cc(Cl)ccc2c1=O,828,39.4,21,,,,
CCOC(=O)c1cn(CP(=O)(OC(C)C)OC(C)C)c2ccc(Br)cc2c1=O,802,14.3,56,,,,
CCOC(=O)c1cn(CP(=O)(OC(C)C)OC(C)C)c2cc(Br)ccc2c1=O,731,11.9,61.2,,,,
CCOC(=O)c1cn(CP(=O)(OC(C)C)OC(C)C)c2ccc(F)cc2c1=O,2500,6240,0.4,,,,
CCOC(=O)c1cn(CP(=O)(OC(C)C)OC(C)C)c2cc(F)ccc2c1=O,2940,14675,0.2,,,,
CCOC(=O)c1cn(CP(=O)(OC(C)C)OC(C)C)c2ccc(C)cc2c1=O,1320,61.3,21.3,,,,
CCOC(=O)c1cn(CP(=O)(OC(C)C)OC(C)C)c2cc(C)ccc2c1=O,1120,123.9,9,,,,
CCOC(=O)c1cn(CP(=O)(OC(C)C)OC(C)C)c2ccc([N+](=O)[O-])cc2c1=O,931,,38,,,,
CCOC(=O)c1cn(CP(=O)(OC(C)C)OC(C)C)c2cc([N+](=O)[O-])ccc2c1=O,812,36.9,22,,,,
O=C(O)c1cn([C@@H]2O[C@H](CO)[C@@H](O)[C@H]2O)c2ccc(Cl)cc2c1=O,,,,0.5,1.5,1134,4.9
Cc1cn([C@H]2C[C@H](N=[N+]=[N-])[C@@H](CO)O2)c(=O)[nH]c1=O [ZIDOVUDINE],128,,0.16,,,,
